Assay results published in article PMC2911241 (Letters in drug design & discovery, 2010).

Key:
[1] = tested on: human chronic myelogenous K562 leukemia cells; test: Cell proliferation analysis, K562 cells; assay type: cell-based; details: for IC50: Homo sapiens, K562, 24 h, read-out: IC50 K562
How it was run: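 K562 cells grown in RPMI 1640 with 10% FCS, 2 mM L-glutamine, […] and penicillin/streptomycin at 37°C, 5% CO2. DMSO stocks (1 mg/mL) diluted in medium. Cells (1×10^4/well) exposed to increasing concentrations for 24 h at 37°C, then counted electronically. IC50 is 50% growth inhibition vs untreated controls. Duplicate cultures per concentration, repeated experiments, mean ± SE.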

[2] = tested on: murine lymphocytic L1210 leukemia cells; test: Cell proliferation analysis, L1210 cells; assay type: cell-based; details: for IC50: Mus musculus, L1210, 24 h, read-out: IC50 L1210
How it was run: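 Murine L1210 cells maintained at 1×10^6 cells/mL in RPMI 1640 with 10% FCS, 2 mM L-glutamine, […] and penicillin/streptomycin (37 °C, 5% CO2). DMSO stocks (1 mg/mL) diluted in medium. 1×10^4 cells/well exposed to increasing concentrations for 24 h at 37 °C; cell number/mL counted on a Coulter counter. IC50 relative to untreated controls, duplicate cultures per concentration, mean ± SE of ≥3 independent experiments.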

| Compound | IC50 [1] [nM] | IC50 [2] [nM] | fold more potent than 4c ([2]; against L1210 cells) | fold increase in potency relative to 4b ([1]; against K562 cells) [fold] | fold more potent than the bromine 3c ([1]; antiproliferative activity, K562 and L1210 cells) [fold] |
| --- | --- | --- | --- | --- | --- |
| COc1cc(C(=O)c2sc3cc(C)ccc3c2NC(=O)CI)cc(OC)c1OC [Compound 3x, 2-Iodo-N-[6-methyl-2-(3,4,5-trimethoxybenzoyl)-1-benzothien-3-yl]acetamide] | 610 ± 10 | 440 ± 70 |  |  |  |
| COc1cc(C(=O)c2sc3c(C)cccc3c2NC(=O)CO[N+](=O)[O-])cc(OC)c1OC [Compound 4d, 2-{[7-Methyl-2-(3,4,5-trimethoxybenzoyl)-1-benzothien-3-yl]amino}-2-oxoethyl nitrate] | 50 ± 10 |  | about 5 fold |  |  |
| COc1cc(C(=O)c2sc3cc(C)ccc3c2NC(=O)CO[N+](=O)[O-])cc(OC)c1OC [Compound 4c, 2-{[6-Methyl-2-(3,4,5-trimethoxybenzoyl)-1-benzothien-3-yl]amino}-2-oxoethyl nitrate] | 30 ± 20 | 280 ± 30 |  | 20 |  |
| COc1cc(C(=O)c2sc3c(C)cccc3c2NC(=O)CCl)cc(OC)c1OC [Compound 3z, 2-Chloro-N-[7-methyl-2-(3,4,5-trimethoxybenzoyl)-1-benzothien-3-yl]acetamide] | 40 ± 20 | 50 |  |  |  |
| C=C(Br)C(=O)Nc1c(C(=O)c2cc(OC)c(OC)c(OC)c2)sc2cc(C)ccc12 [Compound 5f, 2-Bromo-N-[6-methyl-2-(3,4,5-trimethoxybenzoyl)-1-benzothien-3-yl]acrylamide] | 940 ± 60 | 59 |  |  |  |
| C=C(Br)C(=O)Nc1c(C(=O)c2cc(OC)c(OC)c(OC)c2)oc2c(OC)cccc12 [Compound 5d, 2-Bromo-N-[7-methoxy-2-(3,4,5-trimethoxybenzoyl)-1-benzofuran-3-yl]acrylamide] | 55900 ± 4600 | 26800 ± 3200 |  |  |  |
| COc1cc(C(=O)c2oc3c(OC)cccc3c2NC(=O)CI)cc(OC)c1OC [Compound 3p, 2-Iodo-N-[7-methoxy-2-(3,4,5-trimethoxybenzoyl)-1-benzofuran-3-yl]acetamide] | 6960 ± 1120 | 42800 ± 3770 |  |  |  |
| COc1ccc2oc(C(=O)c3cc(OC)c(OC)c(OC)c3)c(NC(=O)CI)c2c1 [Compound 3h, 2-Iodo-N-[5-methoxy-2-(3,4,5-trimethoxybenzoyl)-1-benzofuran-3-yl]acetamide] | 49200 ± 1800 | 520 ± 30 |  |  |  |
| COc1cc(C(=O)c2sc3ccccc3c2NC(=O)CBr)cc(OC)c1OC [Compound 3s, 2-Bromo-N-[2-(3,4,5-trimethoxybenzoyl)-1-benzothien-3-yl]acetamide] | 610 ± 40 | 500 ± 10 |  |  |  |
| COc1cc(C(=O)c2oc3ccccc3c2NC(=O)CO[N+](=O)[O-])cc(OC)c1OC [Compound 4a, 2-Oxo-2-{[2-(3,4,5-trimethoxybenzoyl)-1-benzofuran-3-yl]amino}ethyl nitrate] | 31400 ± 1000 |  |  |  |  |
| COc1cc(C(=O)c2oc3ccccc3c2NC(=O)CBr)cc(OC)c1OC [Compound 3c, 2-Bromo-N-[2-(3,4,5-trimethoxybenzoyl)-1-benzofuran-3-yl]acetamide] | 12800 ± 510 | 4560 ± 640 |  |  |  |
| COc1cc(C(=O)c2oc3ccccc3c2NC(=O)CI)cc(OC)c1OC [Compound 3d, 2-Iodo-N-[2-(3,4,5-trimethoxybenzoyl)-1-benzofuran-3-yl]acetamide] | 2210 ± 90 |  |  |  | 6 |
| COc1cc(C(=O)c2sc3c(C)cccc3c2NC(=O)CI)cc(OC)c1OC [Compound 3ab, 2-Iodo-N-[7-methyl-2-(3,4,5-trimethoxybenzoyl)-1-benzothien-3-yl]acetamide] | 550 ± 10 |  |  |  |  |
| C=C(Br)C(=O)Nc1c(C(=O)c2cc(OC)c(OC)c(OC)c2)sc2c(C)cccc12 [Compound 5g, 2-Bromo-N-[7-methyl-2-(3,4,5-trimethoxybenzoyl)-1-benzothien-3-yl]acrylamide] | 490 ± 30 |  |  |  |  |
| COc1cc(C(=O)c2sc3ccccc3c2NC(C)=O)cc(OC)c1OC [Compound 3q, N-[2-(3,4,5-Trimethoxybenzoyl)-1-benzothien-3-yl] acetamide] | 630 ± 40 |  |  |  |  |
| COc1cc(C(=O)c2oc3c(OC)cccc3c2NC(=O)CBr)cc(OC)c1OC [Compound 3o, 2-Bromo-N-[7-methoxy-2-(3,4,5-trimethoxybenzoyl)-1-benzofuran-3-yl]acetamide] | > 100000 |  |  |  |  |
